Laboratory results published in the EternaBench riboswitch data.

System: MS2 coat protein
Test: apparent Kd, MS2 coat protein; higher = weaker binding; RNA-MaP array; FMN 200 µM where present
How it was run: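 Green signal was scaled to red-channel RNA signal and control-cluster median Fmax, and the apparent Kd was taken as the median of filtered per-cluster binding-curve fits. The binding series used SNAP-549-labelled MS2 coat protein from 0.7 or 1.5 nM, doubling to 3 µM, on designs transcribed by stalled E. coli RNA polymerase on Illumina sequencing-chip clusters. Each series ran without and then with constant ligand in 100 mM Tris-HCl pH 7.5, 80 mM KCl, 4 mM MgCl2, BSA, DTT, yeast tRNA and Tween-20.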

[1] = designed as: OFF switch for flavin mononucleotide, no ligand
[2] = ligand present: flavin mononucleotide, designed as: OFF switch for flavin mononucleotide
[3] = designed as: ON switch for flavin mononucleotide, no ligand
[4] = ligand present: flavin mononucleotide, designed as: ON switch for flavin mononucleotide

Sequence	apparent Kd [1]	apparent Kd [2]	apparent Kd [3]	apparent Kd [4]
UUUUUGUGAGGAUAUCAGUAGUAGAACAAUAGUACUACUACUGAGAAGGCACAUGAGGAUCACCCAUGUUCUUC	29 nM	133 nM	–	–
GGACGUCUCAUUAACAUGAGGAUCACCCAUGUCGAUAGACAUGAGGAUAUGGAUCCUAAUUGGAUCCAGAAGGCAUGGACGUCC	–	–	1040 nM	67.6 nM
CGGCUCGGAGAGGAUAUGCAGGCCAACGGCACUGCAGAAGGUUCAACAUGAGGAUCACCCAUGUGAUUUCAACU	23.6 nM	33.5 nM	–	–
UUAUUGUGAGGAUAUCCAAUAUAUGACAUGAGGAUCACCCAUGUUUCCACUCGUACCUCCGGAGAAGGCACAGUUU	31.2 nM	24.1 nM	–	–
ACUUGUAAGUAGAAGGUAGUCAUUAUAUUAAUCAUGUAAACAUGAGGAUCACCCAUGUAGAGUACUAAGGAUAUACAUCGAUAG	–	9.91 nM	–	–
UUAUUAUAUGUAGGAUAUGCGUAUUAUUAUUAUGCAGAAGGACAUGAGGAUCACCCAUGUAUAUUAUUAUUAUAUAUUAUAUAU	29 nM	66.9 nM	–	–
AGGUAACAUGAGGAUCACCCAUGUCAGGAUAUCAGGAAGAUUAGAAUAGAGUAGAGGAUGAGAAGGGACUAUAU	32 nM	30.3 nM	–	–
AAGUUGGUAGGAUAUACGUGCAAUUGGUGUGUCCGGAAAAAACAUGAGGAUCACCCAUGUAGAAGGACCAAAAA	49.3 nM	57.5 nM	–	–
UGAUACUAAGAGAAGGUACAAACUACAUAUUACAUACAUGAGGAUCACCCAUGUUGGUGAAUAAGUAAGGAUAUUUUACUAUAU	15.4 nM	12.4 nM	–	–
ACGCAGCUGGGUGAGGAUAUCGGUGGUACUACAUGAGGAUCACCCAUGUCCGAAGCUCGGACCUCCGAGAAGGCGCCCGGCUGCG	–	–	284 nM	31.4 nM
AGAUCCUGAGUCAGGAUAUAGAGGCGGUAGCCUGGCUAGAAGGGACAUGAGGAUCACCCAUGUGGGUUCGAGCC	17.7 nM	31.3 nM	–	–
UAUAAAACAUAGGAUAUCGAAAUUAUCAUUUAACGAGAAGGAUGAACAUGAGGAUCACCCAUGUGGUAUCAUGG	392 nM	518 nM	–	–
AUAAUGUAAGGAUAUCAGUCGUAAUUAAUUUAAUUAUCGACUGAGAAGGUACAUGAGGAUCACCCAUGUGGUCA	916 nM	102 nM	–	–
UUUUACGUAGGAUAUACAUUUUUUUUAUUAUUUUCAUUAUUACAUGAGGAUCACCCAUGUAGAAGGACGAUUUU	22.8 nM	22 nM	–	–
AAGACGUGGGAAGGAUAUCUGGAAUAUCGGUCGAGAGAAGGUCCCUCGACAUGAGGAUCACCCAUGUAACACGGUCUACCGUGG	–	–	472 nM	280 nM
UCGAGGUCAGGAUAUACAUGAGGAUCACCCAUGUUGAGAUAAGGUAGGAAAAGAGUAGGUAGAAGGGACGAGAG	27.6 nM	30.9 nM	–	–
CCCGUCAUCGAGAAGGCCUCAACAUGAGGAUCACCCAUGUUGUAAUAUGGGAGGAUAUCGAUGAUACAGCUACGUUUCGUACCC	–	–	17.1 nM	5.8 nM
GCUGUCGCGUGAGGAUAUGGUCAGCUUUGCUGACCAGAAGGCAUGUCAAUAGACAUGAGGAUCACCCAUGUGGUUAGGGCGGCU	–	–	1070 nM	136 nM
GCGUGACAUGAGGAUCACCCAUGUGAGGAUAUCUGGAUAAUCUUUAUUUUAGAUAUCCAGAGAAGGCACAUGCU	162 nM	117 nM	–	–
CUCGUGUGAGGAUAUGCGGGCGGGCGCGUUUGUGUUUGUUUGUAGAAGGUACAUGAGGAUCACCCAUGUGCUGG	24 nM	80.9 nM	–	–
UAUUCGUUCUAGAAGGUGCAUUUGUUAAACAUGCAAGGAUAUAGACAUGAGGAUCACCCAUGUCUAUGAGACAUCGGCCUCCUU	7.15 nM	24.9 nM	–	–
GCACAUGAGGAUCACCCAUGUCGGGAGGAUAUCUAGGCUGGGCGAUGCUAGGGCGGCCUUUGCUUAGAGAAGGCCCAUAAAAUC	–	–	69.1 nM	32.4 nM
GCGUUGAACGAGAAGGCCAAUACAUGAGGAUCACCCAUGUAGUGAAGUAUUGGAGGAUAUCGAUCGGCGUCUCAUGAGCAACGC	7.49 nM	19.6 nM	–	–
UGAUCUAUGUAGAAGGCCCAUAUCUGUAUUUAGGGAGGAUAUACAUGAGGAUCACCCAUGUGUAGAGCUGGUGGACUGGUCAGC	87.8 nM	183 nM	–	–
UUAUUUAUGCAAGGAUAUCAAUUAUAUUGACGUCCUACAUGAGGAUCACCCAUGUUUAGUUUUUUUGAGAAGGUGCAUUGUCUG	–	–	64.8 nM	59.7 nM
GAUGCAUAUGAGAAGGCGAUCAUGAAACAUGAUCGAGGAUAUCAUGUAAACAUGAGGAUCACCCAUGUAUGGGUAAAGUGCAUC	–	–	392 nM	27.7 nM
UUUUAACAUGAGGAUCACCCAUGUGAGGAUAUCGUUUUUUAUAUUAAUAUUAAUAAAACGAGAAGGCACAUUUU	137 nM	150 nM	–	–
AAAAAACAUGAGGAUCACCCAUGUGAGGAUAUCAAAUAAAGGCACAUGAGAAGGCAUAUGAGAAGGCACAUGAA	99.3 nM	156 nM	–	–

Sequence	apparent Kd [1]	apparent Kd [2]	apparent Kd [3]	apparent Kd [4]
ACAUGAGGAUCACCCAUGUGACAAGAAUGGCUGAUACAGAGACAGGAUAUAGGUGCAUAUCUAACCUAGAAGGGUCAUGACUGG	35.2 nM	31.9 nM	–	–
AUCCGGCGUGUAGGAUAUGGAUCCGAUUAGGAUCCAGAAGGACAUGAGGAUCACCCAUGUACAUGUAAACAGUCAUCACCGGAG	10.2 nM	56.4 nM	–	–
CGGGCAAUGUCCGAGACAUGAGGAUCACCCAUGUUAGCAGCACAGGAUAUCAUGUUUUGUAAAGGUGAGAAGGGUGAUUGCAUC	–	–	273 nM	139 nM
AGAUCACAUGAGGAUCACCCAUGUCAGGAUAUGAUACUAUGUACUUCGGUACAUAGUAUCAGAAGGGACUUAAA	101 nM	283 nM	–	–
CGGUUAUAUCGAGGAUAUAAGUCUAGGACAUGAGGAUCACCCAUGUAUGUCUUAGAAGGCGAUAUAACCAGCCUGUUACAGGCA	–	–	29.3 nM	6.32 nM
ACGUGUAAGCAGAAGGGUUAGCACAUGAGGAUCACCCAUGUAACAGUGGACAGGAUAUGCGCUCAUGUUGGAUAGGGCCUUCCC	–	–	302 nM	67.6 nM
UGACCCAUGACAUGAGAUGACAUGAGGAUCACCCAUGUGUACAAGGAUAUGUUGGUCAAAGGUCGGCAGAAGGUGUAAUGGGAU	59.8 nM	146 nM	–	–
GUCAGCUCGUGAGGAUAUACAUGUGCUGGAUACAGCACUAAUUAAAUCACAUGAGGAUCACCCAUGUAGAAGGCACGAGCUGAU	16.7 nM	24.8 nM	–	–
GAAGGGCCUCGAGGAUAUCGCUGCGGUCGUUUGACAUGAGGAUCACCCAUGUGAGAAGGCGAGGCUACUAACCAUGCCCGUUAU	31.3 nM	148 nM	–	–
CGGCGCUGUCGAGAGGAUAUGCGGUGAUGGACAUGAGGAUCACCCAUGUUAGCGAUAGCAUUACGGUAGAAGGCUCUAUAGUUGC	–	–	362 nM	93.2 nM
UGAGCGACCACAGGAUAUGCUUGAGAAGACCGAGCAGAAGGGUGGAAGAGCGUGCAGUGACAUGAGGAUCACCCAUGUGGUUGG	–	–	173 nM	170 nM
CAAAACAUCUCCGUGUUUGUCGAACAUGAGGAUCACCCAUGUAGAAGGCGCUUCGCGUCGCGGAGCGAGGAUAUACGCUGGAUG	11.4 nM	86.3 nM	–	–
GGAUUUCCUGAGGAUAUUGCAUCACCUGAUUUAUAAGAAGGCAGAACAUGAGGAUCACCCAUGUGGGUAUUCGG	27.6 nM	37.4 nM	–	–
UGUUGUAUUACAGGAUAUCUAGUAUUUUAAUUUAGAGAAGGGUAUUCACAUGAGGAUCACCCAUGUAUAUACGAGGAAGUUGUG	–	–	51.3 nM	61.6 nM
GGGCACAAAGGAUAUACAUGAGGAUCACCCAUGUUCACCACAACAUGUUACUGCCCAAGUAGAAGGUUGGCCCA	38.7 nM	288 nM	–	–
AAAACAUGAGGAUCACCCAUGUUUAGAUCGGUCGAUAGAAGUGAGGAUAUACUAAGUUAAGGCUGGUAGAAGGCACUGGGUACA	–	–	26.9 nM	27.5 nM
CCGCAAAAGCAGGAUAUCGUAUCGGAAACGAUACGAGAAGGGUUUACAUGAGGAUCACCCAUGUUCCUUAGCGG	29.1 nM	38 nM	–	–
UUAUGUGGCGUAGGAUAUCAUUAGAUUUGUAAUUUAAUUGUAAUUUCCAUAUGAGAAGGACGUACACAUGAGGAUCACCCAUGU	90.1 nM	32.4 nM	–	–
GGAGAACACAUUAACAUGAGGAUCACCCAUGUCAAAAGACAUGAGGAUAUGGAUCCGAAAAGGAUCCAGAAGGCAUGGUGCUCC	–	–	511 nM	26.5 nM
CGUGUCAUCGAGAAGGCCUCAACAUGAGGAUCACCCAUGUUGUAAUAUGGGAGGAUAUCGAUGAUACAGCUACGUUUCGUAGCG	–	–	19.1 nM	6.07 nM
GGAUCGAGUGUGAGGAUAUACCACUGGAUACAGUGGUAGAAGGCACAUGAGGAUCACCCAUGUCCUUACGAUCC	81.4 nM	436 nM	–	–
UUACUAUAACAGAAGGCUAGAUAAUAUAUAAAUGGAGGAUAUGUUACAUGAGGAUCACCCAUGUUUCACCCACAUGAGGAUCAC	16.4 nM	52.2 nM	–	–
AGGGAGUUAGGAUAUGCUGCUCGUCACUUGCGUGAUGAGUAGCAGAAGGGACAUGAGGAUCACCCAUGUAAAGA	42.1 nM	24.7 nM	–	–
UGGUACUAGGGAGGAUAUGGGAAGAUACAUGAGGAUCACCCAUGUUUAAGAAUGCCGAGAGGCAACUAGAAGGCCCUGGUACCU	–	–	459 nM	17.9 nM
GAAAAACAUGAGGAUCACCCAUGUAAGGAUAUGCUGAAAAACACGGAAAAAACGUGCAGCAGAAGGUACAAAAG	63.2 nM	83.3 nM	–	–
UAUGUGUCAGGAUAUUAGUAGUAUAUAGAUAUAUAUAUUACUGAGAAGGGACAUGAGGAUCACCCAUGUACCUU	16.5 nM	19.1 nM	–	–
CGACCCUGAACGAAAUCAUGCAGUCAGGAUAUACAUGAGGAUCACCCAUGUGCGUACCAACUCGUGUAGAAGGGACUUUCAGGG	12.7 nM	33.2 nM	–	–
